In brackets after ≈: the same amount, converted by molar mass.
Legend:
Mus musculus [1] = assay: Efficacy against mouse infected ip with 3055 strain of Staphylococcus aureus, administered sc to 19-21-g random sex ICR mice at 1 hr and 5 hr; type: functional
In short: (§1)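 ICR mice, random sex, 19-21 g, challenged ip with 50-500 LC50 from a frozen organism pool; compound given sc or po at 1 and 5 h after challenge, five 2-fold dose levels, eight mice per level; ED50 derived.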

Klebsiella pneumoniae = assay: Minimum inhibitory concentration against X68 strain of Klebsiella pneumoniae; type: functional
Staphylococcus aureus [2] = assay: Minimum inhibitory concentration against X1.1 strain of Staphylococcus aureus; type: functional
Streptococcus pneumoniae [3] = assay: Minimum inhibitory concentration against park strain of Streptococcus pneumoniae
Haemophilus influenzae [4] = assay: (§2) Minimum inhibitory concentration against sens CL strain of Haemophilus influenzae; type: functional
Streptococcus pneumoniae [5] = assay: Minimum inhibitory concentration against Park strain of Streptococcus pneumoniae; type: functional
[6] = Oral bioavailability in mouse; type: ADME, organism-based; conditions: in vivo
In short: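 Male Cox mice given water and liquid diet overnight; 20 mg/kg in saline (2 mg/mL) sc or orally; urine from collection cages plus bladder contents over 2 h; activity by agar well assay with Bacillus subtilis ATCC 6633. Bioavailability from percent dose excreted in urine after oral vs parenteral dosing.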

Escherichia coli = assay: Minimum inhibitory concentration against EC14 strain Escherichia coli; type: functional
Streptococcus pyogenes [7] = assay: Minimum inhibitory concentration against Streptococcus pyogenes C203; type: functional
Staphylococcus aureus [8] = assay: Minimum inhibitory concentration against S13E strain of Staphylococcus aureus; type: functional
[9] = Area under plasma concentration vs time curve observed in Rhesus monkeys after, iv administration of single 30 mg/kg dose; type: ADME, organism-based, Macaca mulatta; design: dose 30 mg/kg, route intravenous; conditions: rhesus monkey
In short: (§3)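 Rhesus monkeys, adult males, six animals per compound, each given drug orally and iv; fasted overnight. Single 30 mg/kg solution doses, by nasogastric tube (in water) or saphenous vein (in isotonic lactated Ringer). Plasma sampled at intervals, frozen at -70 °C, antibacterial activity by microbiological assay. AUC in μg min/mL; oral bioavailability from oral vs iv AUC.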

Mus musculus [10] = assay: Efficacy against mouse infected ip with C203 strain of Streptococcus pyogenes, administered sc to 19-21-g random sex ICR mice at 1 hr and 5 hr; type: functional; in short: as §1
Salmonella = assay: Minimum inhibitory concentration against X514 strain of Salmonella; type: functional
[11] = Oral bioavailability in dog (female mongrel); type: ADME, organism-based, Canis lupus familiaris; conditions: in vivo
In short: (§4)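 Six female mongrel dogs (14-23 kg) fasted overnight, bladder catheterized; single 15 mg/kg solution doses by stomach tube (in water, total 500 mL) or cephalic vein (saline or pH 6.0 NaCl/phosphate/acetate buffer). Plasma sampled at intervals; activity by disk-plate agar diffusion against E. coli MB 3804, standards in dog serum or buffer. AUC μg min/mL, mean ± SEM; BA from iv vs po AUC and urinary recovery.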

Staphylococcus aureus [12] = assay: Minimum inhibitory concentration against 3055 strain of Staphylococcus aureus
Staphylococcus aureus [13] = assay: Minimum inhibitory concentration against V41 strain of Staphylococcus aureus; type: functional
Canis familiaris [14] = assay: Area under plasma concentration vs time curve observed in female mongrel dogs after, iv administration of single 15 mg/kg dose; type: ADME, organism-based, Canis lupus familiaris; design: dose 15 mg/kg, route intravenous; conditions: dog, in vivo; in short: as §4
Canis familiaris [15] = assay: Area under plasma concentration vs time curve observed in female mongrel dogs after, oral administration of single 15 mg/kg dose; type: ADME, organism-based, Canis lupus familiaris; design: dose 15 mg/kg, route oral; conditions: dog, in vivo; in short: as §4
[16] = dose in urine (24-h urine excretion) in female mongrel dogs after, oral administration of single 15 mg/kg dose; type: ADME, organism-based, Canis lupus familiaris; design: dose 15 mg/kg, route oral; conditions: dog
In short: (§5)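 Female mongrel dogs (n=6), bladder catheter; urine collected at intervals after single 15 mg/kg iv or oral solution dose, frozen; antibiotic activity by disk-plate agar diffusion against E. coli MB 3804 with standards in pH 6.0 buffer; percent of dose recovered in urine.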

[17] = Minimum inhibitory concentration against N9 strain of Shigella sonnei; type: functional
[18] = dose in urine (24-h urine excretion) in female mongrel dogs after, iv administration of single 15 mg/kg dose; type: ADME, organism-based, Canis lupus familiaris; design: dose 15 mg/kg, route intravenous; conditions: dog; in short: as §5
[19] = test system: Staphylococcus epidermidis; assay: Minimum inhibitory concentration against 222 strain of Staphylococcus epidermidis; type: functional
Haemophilus influenzae [20] = assay: (§6) Minimum inhibitory concentration against res 76 strain of Haemophilus influenzae; type: functional
[21] = Area under plasma concentration vs time curve observed in Rhesus monkeys after oral administration of single 30 mg/kg dose; type: ADME, organism-based, Macaca mulatta; design: dose 30 mg/kg, route oral; conditions: rhesus monkey; in short: as §3
Mus musculus [22] = assay: Efficacy against mouse infected ip with C203 strain of Streptococcus pyogenes, administered po to 19-21-g random sex ICR mice at 1 hr and 5 hr; type: functional; in short: as §1
Mus musculus [23] = assay: Efficacy against mouse infected ip with park strain of Streptococcus pneumoniae administered sc to 19-21-g random sex ICR mice at 1 hr and 5 hr; type: functional; in short: as §1
[24] = Oral bioavailability in Rhesus monkey; type: ADME, organism-based, Macaca mulatta; conditions: in vivo; in short: as §3
[25] = test system: Staphylococcus epidermidis; assay: Minimum inhibitory concentration against Epil strain of Staphylococcus epidermidis; type: functional
Klebsiella aerogenes = assay: Minimum inhibitory concentration against EB17 strain of Enterobacter aerogenes; type: functional
Mus musculus [26] = assay: Efficacy against mouse infected ip with park strain of Streptococcus pneumoniae administered po to 19-21-g random sex ICR mice at 1 hr and 5 hr; type: functional; in short: as §1
Mus musculus [27] = assay: Efficacy against mouse infected ip with 3055 strain of Staphylococcus aureus, administered po to 19-21-g random sex ICR mice at 1 hr and 5 hr; type: functional; in short: as §1
Streptococcus pyogenes [28] = assay: Minimum inhibitory concentration against C203 strain of Streptococcus pyogenes
[29] = Bioavailability in rat; type: ADME, organism-based; conditions: in vivo
In short: (§7)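 Male Wistar rats (200-300 g), jugular-cannulated, upper GI emptied by light cycle; 20 mg/kg in saline (6 mg/mL) sc or orally. Urine collected in wire-bottom cages, assayed by B. subtilis agar well method. Mean ± SD recovery with N and range; bioavailability = oral over mean sc recovery.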

[30] = as §2; type: functional
[31] = Percent of urinary recovery in rats after, oral administration of single 20 mg/kg dose in solution (N,range); type: ADME, organism-based; design: dose 20 mg/kg, route oral; conditions: rat, urine, read-out: Recovery; in short: as §7
[32] = Mean plasma levels in rats 1 hr after iv administration of 100 mg/kg of probenecid 5 min prior to test compound; type: ADME, organism-based; design: dose 100 mg/kg, route intravenous; conditions: rat, read-out: Plasma level
In short: (§8)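 Rats, jugular vein cannulated (two per group), test compound iv 20 mg/kg; probenecid 100 mg/kg iv 5 min before in treated groups. Heparinized plasma sampled at 5, 20, 40 min and 1, 2, 3 h, assayed microbiologically (B. subtilis agar well). AUC 0-3 h in μg min/mL; half-life in min.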

[33] = Mean plasma levels in rats 2 hr after iv administration of 100 mg/kg of probenecid 5 min prior to test compound; type: ADME, organism-based; design: dose 100 mg/kg, route intravenous; conditions: rat, read-out: Plasma level; in short: as §8
[34] = as §6; type: functional
in vivo = conditions: rat
[35] = Mean plasma levels in rats 3h after intravenous administration of 20 mg/kg of compound; type: ADME, organism-based; design: dose 20 mg/kg, route intravenous; conditions: rat, read-out: Plasma level; in short: as §8
[36] = Mean plasma levels in rats 40 min after iv administration of 100 mg/kg of probenecid 5 min prior to test compound; type: ADME, organism-based; design: dose 100 mg/kg, route intravenous; conditions: rat, read-out: Plasma level; in short: as §8
[37] = Area under plasma concentration vs time curve observed in rats for 0-3 h; type: ADME; design: time < 3 hr; conditions: rat; in short: as §8
[38] = Mean plasma levels in rats 20 min after iv administration of 100 mg/kg of probenecid 5 min prior to test compound; type: ADME, organism-based; design: dose 100 mg/kg, route intravenous; conditions: rat, read-out: Plasma level; in short: as §8
[39] = Percent of urinary recovery in rats after, sc administration of single 20 mg/kg dose in solution (N,range); type: ADME, organism-based; design: dose 20 mg/kg, route subcutaneous; conditions: rat, urine, read-out: Recovery; in short: as §7
[40] = Mean plasma levels in rats at a time 5 min after iv administration of 100 mg/kg of probenecid 5 min prior to test compound; type: ADME, organism-based; design: dose 100 mg/kg, route intravenous; conditions: rat, read-out: Plasma level; in short: as §8
[41] = Half-life of the compound; type: ADME; in short: as §8

O=C(Cc1csc2ccccc12)N[C@@H]1C(=O)N2C(C(=O)O)=C(Cl)CS[C@H]12
ED50 (Mus musculus [1]): 0.62 mg/kg | MIC (Klebsiella pneumoniae): 128 µg/mL (≈ 313 µM) | MIC (Staphylococcus aureus [2]): 0.125 µg/mL (≈ 0.306 µM) | MIC (Streptococcus pneumoniae [3]): 0.06 µg/mL (≈ 0.147 µM) | MIC (Haemophilus influenzae [4]): 1 µg/mL (≈ 2.45 µM) | MIC (Streptococcus pneumoniae [5]): 0.125 µg/mL (≈ 0.306 µM) | bioavailability [6]: 47% | MIC (Escherichia coli): 64 µg/mL (≈ 157 µM) | MIC (Streptococcus pyogenes [7]): 0.06 µg/mL (≈ 0.147 µM) | MIC (Staphylococcus aureus [8]): 8 µg/mL (≈ 19.6 µM) | AUC [9]: 86800 ng·h/mL | ED50 (Mus musculus [10]): 3.8 mg/kg | MIC (Salmonella): 128 µg/mL (≈ 313 µM) | bioavailability [11]: < 3% | MIC (Staphylococcus aureus [12]): 0.25 µg/mL (≈ 0.611 µM) | MIC (Staphylococcus aureus [13]): 8 µg/mL (≈ 19.6 µM) | AUC (Canis familiaris [14]): 29300 ng·h/mL | AUC (Canis familiaris [15]): < 800 ng·h/mL | dose excreted [16]: 1.5% | MIC [17]: 128 µg/mL (≈ 313 µM) | dose excreted [18]: 20% | MIC [19]: 0.25 µg/mL (≈ 0.611 µM) | MIC (Haemophilus influenzae [20]): 0.25 µg/mL (≈ 0.611 µM) | AUC [21]: 1170 ng·h/mL | ED50 (Mus musculus [22]): 5.5 mg/kg | ED50 (Mus musculus [23]): 14.8 mg/kg | bioavailability [24]: 1.3% | MIC [25]: 1 µg/mL (≈ 2.45 µM) | MIC (Klebsiella aerogenes): > 128 µg/mL | ED50 (Mus musculus [26]): 36.2 mg/kg | ED50 (Mus musculus [27]): 1.51 mg/kg | MIC (Streptococcus pyogenes [28]): 0.06 µg/mL (≈ 0.147 µM)

CC1(C)S[C@@H]2[C@H](NC(=O)COc3ccccc3)C(=O)N2[C@H]1C(=O)O [PENICILLIN V]
ED50 (Mus musculus [1]): 0.04 mg/kg | bioavailability [29]: 11.6% | MIC (Klebsiella pneumoniae): > 128 µg/mL | MIC (Staphylococcus aureus [2]): 0.06 µg/mL (≈ 0.171 µM) | MIC (Streptococcus pneumoniae [3]): 0.02 µg/mL (≈ 0.0571 µM) | MIC [30]: 64 µg/mL (≈ 183 µM) | dose excreted [31]: 2.6% | MIC (Streptococcus pneumoniae [5]): 16 µg/mL (≈ 45.7 µM) | bioavailability [6]: 29% | concentration at 1 h [32]: 6800 ng/mL | MIC (Escherichia coli): > 128 µg/mL | MIC (Streptococcus pyogenes [7]): 0.06 µg/mL (≈ 0.171 µM) | MIC (Staphylococcus aureus [8]): 16 µg/mL (≈ 45.7 µM) | AUC [9]: 43000 ng·h/mL | ED50 (Mus musculus [10]): 0.16 mg/kg | MIC (Salmonella): > 128 µg/mL | MIC (Staphylococcus aureus [12]): 0.04 µg/mL (≈ 0.114 µM) | concentration at 2 h [33]: 800 ng/mL | MIC (Staphylococcus aureus [13]): 32 µg/mL (≈ 91.3 µM) | AUC (Canis familiaris [14]): 25300 ng·h/mL | AUC (Canis familiaris [15]): 3000 ng·h/mL | dose excreted [16]: 4.9% | MIC [17]: > 128 µg/mL | dose excreted [18]: 32% | MIC [19]: 0.06 µg/mL (≈ 0.171 µM) | MIC [34]: > 128 µg/mL | bioavailability (in vivo): 34% | AUC [21]: 2330 ng·h/mL | concentration at 3 h [35]: < 300 ng/mL | concentration at 40 min [36]: 14100 ng/mL | AUC at 3 h [37]: 32000 ng·h/mL | ED50 (Mus musculus [22]): 0.62 mg/kg | ED50 (Mus musculus [23]): 2.1 mg/kg | bioavailability [24]: 5.5% | concentration at 20 min [38]: 30400 ng/mL | MIC [25]: 0.125 µg/mL (≈ 0.357 µM) | dose excreted [39]: 22.5% | MIC (Klebsiella aerogenes): > 128 µg/mL | concentration at 5 min [40]: 59000 ng/mL | ED50 (Mus musculus [26]): 2.8 mg/kg | ED50 (Mus musculus [27]): 0.5 mg/kg | half-life [41]: 19.4 min | MIC (Streptococcus pyogenes [28]): 0.06 µg/mL (≈ 0.171 µM)

— ChEMBL document CHEMBL1123985, “Oral absorption of cephalosporin antibiotics. 1. Synthesis, biological properties, and oral bioavailability of 7-(arylacetamido)-3-chloro cephalosporins in animals” (J Med Chem, 1988)
